Inhibition and ΔTm data for seven molecules are collected here from ChEMBL document CHEMBL4765355, “Synthesis of adenine dinucleosides SAM analogs as specific inhibitors of SARS-CoV nsp14 RNA cap guanine-N7-methyltransferase” (Eur J Med Chem, 2020).

One may read the inhibition as the drop in the measured response relative to a control, in per cent. The term ΔTm denotes the shift of the melting midpoint relative to a reference.

SMILES strings stand for the structures. The source made the active and inactive calls. No cut-off for these calls is given here.

Series [1] relates to Severe acute respiratory syndrome-related coronavirus. Put plainly: Inhibition of N7-MTase activity of N-terminal His6-tagged SARS-CoV nsp14 expressed in Escherichia coli using GpppAC4 and [3H]SAM as substrate at 50 uM preincubated with enzyme followed by substrate addition and measured after 30 mins by filter binding assay. In short, it runs like this: (§1)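 Filter binding assay in 40 mM Tris-HCl pH 8.0, 1 mM DTT, 1 mM MgCl2, 2 µM SAM, 0.1 µM 3H-SAM and 0.7 µM GpppAC4 RNA. Enzyme is nsp14 (50 nM), hRNMT (50 nM) or vaccinia D1–D12 (41 U). Compound is at 50 µM with 5% final DMSO. Reactions run 30 min at 30 °C, are stopped by ice-cold water dilution, and 3H on DEAE filters is counted. Percent inhibition is relative to a 5% DMSO control, mean of three experiments.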

Series [2] deals with Orthopoxvirus vaccinia. Nature of the series: Inhibition of N7-MTase activity of Vaccinia virus mRNA capping enzyme D1/D12 complex using GpppAC4 and [3H]SAM as substrate at 50 uM preincubated with enzyme followed by substrate addition and measured after 30 mins by filter binding assay. The method in brief:
as §1

Series [3] has as its target RNA-N7 MTase (mRNA cap guanine-N(7) methyltransferase) (Homo sapiens, UniProt O43148). Put plainly: Inhibition of N-terminal His6-tagged human RNA-N7 MTase expressed in Escherichia coli using GpppAC4 and [3H]SAM as substrate at 50 uM preincubated with enzyme followed by substrate addition and measured after 30 mins by filter binding assay. The following applies: probe GpppAC4 and [3H]SAM. In short, it runs like this: as §1

Series [4] has as its system Severe acute respiratory syndrome-related coronavirus. Put plainly: Inhibition of 2'-O-MTase activity of SARS-CoV nsp10/16 complex at 200 uM.
For a further series, the system named is Zika virus. Put plainly: Inhibition of 2'-O-methyltransferase in Zika virus at 200 uM.
The next series deals with West Nile virus. Nature of the series: Inhibition of 2'-O-methyltransferase in West-Nile virus at 200 uM.
For a further series, the system named is Dengue virus. Put plainly: Inhibition of 2'-O-methyltransferase in Dengue virus at 200 uM.
The test system of series [5] is Orthopoxvirus vaccinia. Nature of the series: Inhibition of 2'-O-methyltransferase activity of Vaccinia virus VP39 at 200 uM.
Series [6] concerns Severe acute respiratory syndrome-related coronavirus. Put plainly: Binding affinity to SARS-CoV nsp14 assessed as increase in melting temperature at 1 mM at pH 7.5 by differential scanning fluorimetry. The method in brief:
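Purified SARS-CoV nsp14 (5 µM) in 20 mM HEPES pH 7.5, 150 mM NaCl and 1X SYPRO orange, with 1 mM compound (DMSO stock; SAM and sinefungin from water). Protein is mixed with compound before dye is added. Fluorescence is read from 20 to 95 °C at 0.2 °C/min. Tm comes from curve fitting, and ΔTm is taken against a 5% DMSO control.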
Background: DSF heats the sample and reads unfolding from a dye or from intrinsic fluorescence.

Chain of RNA-N7 MTase (mRNA cap guanine-N(7) methyltransferase) (O43148 whole entry): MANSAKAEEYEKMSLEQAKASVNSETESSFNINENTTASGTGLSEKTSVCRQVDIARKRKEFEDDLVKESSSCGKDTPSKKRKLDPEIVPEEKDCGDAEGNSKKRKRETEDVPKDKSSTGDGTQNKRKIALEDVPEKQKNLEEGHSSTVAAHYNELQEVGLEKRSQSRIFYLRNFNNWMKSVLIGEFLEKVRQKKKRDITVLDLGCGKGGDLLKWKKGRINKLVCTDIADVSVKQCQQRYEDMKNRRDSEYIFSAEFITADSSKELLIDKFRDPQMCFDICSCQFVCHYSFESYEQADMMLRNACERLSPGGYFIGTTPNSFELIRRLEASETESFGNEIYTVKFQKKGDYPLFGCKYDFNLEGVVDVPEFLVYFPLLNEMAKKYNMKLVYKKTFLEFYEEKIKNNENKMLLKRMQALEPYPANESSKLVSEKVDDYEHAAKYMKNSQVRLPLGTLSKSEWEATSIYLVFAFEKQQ

In the case of `CCCCN(CCO[C@@H]1[C@H](O)[C@@H](CO)O[C@H]1n1cnc2c(N)ncnc21)C[C@H]1O[C@@H](n2cnc3c(N)ncnc32)[C@H](O)[C@@H]1O`, the inhibition result (in [1]; in the series on Orthopoxvirus vaccinia [2]; in [4]; with Zika virus; in the series on West Nile virus; with Dengue virus) was “inactive” each time. Besides, the inhibition entry with Orthopoxvirus vaccinia [5] was “inactive”. In series [3], this molecule had an inhibition at 0.5 h, 50 µM of 27.5%.

As to `Nc1ncnc2c1ncn2[C@@H]1O[C@H](CNCCO[C@@H]2[C@H](O)[C@@H](CO)O[C@H]2n2cnc3c(N)ncnc32)[C@@H](O)[C@H]1O`, the inhibition was 31% in series [1] and 20.3% in the series with Orthopoxvirus vaccinia [2]. The inhibition at 0.5 h, 50 µM in [3] came out at 35.2%. Besides, the inhibition entry (in [4]; in the series on Zika virus; in the series on West Nile virus; in the series with Dengue virus; in the series with Orthopoxvirus vaccinia [5]) was “inactive” in each case.

With `Nc1ncnc2c1ncn2[C@@H]1O[C@H](CSCC[C@H](N)C(=O)O)[C@@H](O)[C@H]1O`, the shift in melting temperature (ΔTm) in series [6] was 6.5 °C.

As to `COC(=O)CCCN(CCO[C@@H]1[C@H](O)[C@@H](CO)O[C@H]1n1cnc2c(N)ncnc21)C[C@H]1O[C@@H](n2cnc3c(N)ncnc32)[C@H](O)[C@@H]1O`, the inhibition entry (in [1]; in series [4]; with Zika virus; with West Nile virus; in the series with Dengue virus; with Orthopoxvirus vaccinia [5]) was “inactive” each time. The molecule further showed an inhibition in the series with Orthopoxvirus vaccinia [2] of 69.2%. The same molecule yielded an inhibition at 0.5 h, 50 µM in series [3] of 32.8%.

As to `Nc1ncnc2c1ncn2[C@@H]1O[C@H](CN(CCCC(=O)O)CCO[C@@H]2[C@H](O)[C@@H](CO)O[C@H]2n2cnc3c(N)ncnc32)[C@@H](O)[C@H]1O`, in series [1], the inhibition came to 43%. For the same molecule, the inhibition result (in the series on Orthopoxvirus vaccinia [2]; in series [4]; with Zika virus; with West Nile virus; in the series with Dengue virus; in the series with Orthopoxvirus vaccinia [5]) was “inactive” each time.

`COC(=O)[C@@H](N)CCN(CCO[C@@H]1[C@H](O)[C@@H](CO)O[C@H]1n1cnc2c(N)ncnc21)C[C@H]1O[C@@H](n2cnc3c(N)ncnc32)[C@H](O)[C@@H]1O`: the inhibition was 30.6% in [1] and 32.1% in the series on Orthopoxvirus vaccinia [2]. In series [3], this molecule gave an inhibition at 0.5 h, 50 µM of 33.2%. The inhibition result (in [4]; in the series on Zika virus; in the series on West Nile virus; in the series with Dengue virus; in the series with Orthopoxvirus vaccinia [5]) was “inactive” throughout.

Regarding `NC(=O)[C@@H](N)CCN(CCO[C@@H]1[C@H](O)[C@@H](CO)O[C@H]1n1cnc2c(N)ncnc21)C[C@H]1O[C@@H](n2cnc3c(N)ncnc32)[C@H](O)[C@@H]1O`, the inhibition stood at 13.1% in [1] and 53.2% with Orthopoxvirus vaccinia [2]. For the same molecule, the inhibition at 0.5 h, 50 µM in series [3] turned out to be 12.2%. Moreover, the inhibition entry (in series [4]; in the series on Zika virus; with West Nile virus; in the series with Dengue virus; with Orthopoxvirus vaccinia [5]) was “inactive” in each case.
